Assay results: the M2OR odorant receptor database

Assays:
Conditions in all cases: stereoisomer not certain
[1] = system: OR1A2 A108G K109N S155N
Summary of the method: (§1)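 Whether a receptor–molecule pair is responsive (active) rests on the original authors' judgment that its measured signal was statistically different from baseline. Pairs without that judgment are non-responsive (inactive). Sources used varied assay methods, commonly transient luciferase assays in mammalian cell lines.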

[2] = system: OR1A2 A108G K109N T154A S155N
Summary of the method: as §1

[3] = system: OR1A2 A108G K109N T154A
Summary of the method: as §1

[4] = system: OR1A2 A108G K109N
Summary of the method: as §1

[5] = system: OR1A2 A108G T154A S155N
Summary of the method: as §1

[6] = system: OR1A2 A108G
Summary of the method: as §1

[7] = system: OR1A2 K109N T154A S155N
Summary of the method: as §1

[8] = system: OR1A2 K109N
Summary of the method: as §1

Measured: odorant receptor agonist call;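 further: active if original authors judged signal statistically different from baseline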

Sequence of OR1A2 K109N (as listed by the source, stated change not applied): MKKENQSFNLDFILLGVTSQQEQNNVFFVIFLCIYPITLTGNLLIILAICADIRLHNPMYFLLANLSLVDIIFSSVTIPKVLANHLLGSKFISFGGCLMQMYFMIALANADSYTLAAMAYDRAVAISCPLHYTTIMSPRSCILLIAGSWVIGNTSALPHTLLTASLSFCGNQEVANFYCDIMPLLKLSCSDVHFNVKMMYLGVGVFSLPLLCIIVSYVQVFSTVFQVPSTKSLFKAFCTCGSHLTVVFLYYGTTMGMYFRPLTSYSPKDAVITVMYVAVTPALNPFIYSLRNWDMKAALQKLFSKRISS
Sequence of OR1A2 A108G (as listed by the source, stated change not applied): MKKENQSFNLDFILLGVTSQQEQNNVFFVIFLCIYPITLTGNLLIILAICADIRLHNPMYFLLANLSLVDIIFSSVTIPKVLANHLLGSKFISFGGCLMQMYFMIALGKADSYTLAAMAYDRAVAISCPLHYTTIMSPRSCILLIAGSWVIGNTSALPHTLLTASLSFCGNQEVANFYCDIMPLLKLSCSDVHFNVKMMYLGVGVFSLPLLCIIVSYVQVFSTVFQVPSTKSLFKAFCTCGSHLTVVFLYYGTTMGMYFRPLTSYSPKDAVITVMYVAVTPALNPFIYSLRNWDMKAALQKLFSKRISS

CC(C)=CCCC(C)CCO (stereo not drawn)
active: [1] | [2] | [3] | [4] | [5] | [6] | [7] | [8]
